What is called ED50 is the midpoint of the dose-response relation. In general, TD50 refers to the dose at which the toxic effect under study appears in half of the subjects. Low readings indicate harm at a small dose, high ones harm only at a large dose.

For data set [1], the system named is Mus musculus. Nature of the data set: Anticonvulsant activity in intraperitoneally dosed Albino Swiss CD1 mouse by maximal electroshock test. The data set is classed as functional. The note with it: Albino Swiss CD1, ip. Put shortly:
(§1)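 Male CD-1 mice were dosed ip (0.1 mL/10 g, methylcellulose vehicle), at least four dose groups of 6 mice each. Protection in MES meant no hindlimb tonic extension after a 25 mA, 50 Hz, 0.2 s ear-electrode shock. Protection in scPTZ meant no clonus over 30 min.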
In general terms: Protection in the maximal electroshock model is a classic sign of anticonvulsant action.

Data set [2] in a line: Neurological toxicity in intraperitoneally dosed Albino Swiss CD1 mouse by rotarod test. The note with it: in vivo, ip. Type of data set: organism-based. The procedure, abridged:
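Mice trained on the rotarod were given various ip doses, four groups in all, and tested at 10 rpm. Failure to stay on the rod for at least 1 min indicated neurotoxicity.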
In general terms: The rotarod test checks motor coordination on a turning rod.

For data set [3], the system named is Mus musculus. Nature of the data set: Anticonvulsant activity in Albino Swiss CD1 mouse at 100 mg/kg, ip after 2 hrs by maximal electroshock test. Type of data set: functional, organism-based. More on the design: dose 100 mg/kg. The procedure, abridged:
(§2)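 Male CD-1 mice, 16–26 g, in groups of 4, each mouse used once, were given 100 mg/kg ip (0.1 mL/10 g, methylcellulose vehicle). MES used 25 mA, 500 V, 50 Hz delivered by ear electrodes for 0.2 s, and absence of hindlimb tonic extension counted as protection. In scPTZ, mice without clonic convulsions over 30 min of observation counted as protected. Both tests were run 0.5 h or 2 h after dosing.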

The test system of data set [4] is Mus musculus. Nature of the data set: Neurological toxicity in Albino Swiss CD1 mouse at 100 mg/kg, ip after 0.5 hrs by rotarod test. The data set is classed as organism-based. Details: dose 100 mg/kg, route intraperitoneal. The note with it: in vivo. The procedure, abridged: (§3)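 Mice were trained on a 2 cm rod for 3 min, with unlimited trials, at least 24 h before testing. Each was then dosed ip at 100 mg/kg and tested at 10 rpm 0.5 h or 2 h later, in groups of 4. Failure to stay on the rod for at least 1 min indicated neurotoxicity.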

Data set [5] has as its system Mus musculus. Nature of the data set: Anticonvulsant activity in Albino Swiss CD1 mouse at 100 mg/kg, ip after 0.5 hrs by subcutaneous pentylenetetrazole test. The data set is classed as functional, organism-based. More on the design: dose 100 mg/kg. Put shortly:
as §2

Data set [6] concerns Mus musculus. Nature of the data set: Anticonvulsant activity in intraperitoneally dosed Albino Swiss CD1 mouse assessed as time to peak effect by maximal electroshock test. The data set is classed as functional.
Data set [7] concerns Mus musculus. Nature of the data set: Neurological toxicity in Albino Swiss CD1 mouse at 100 mg/kg, ip after 2 hrs by rotarod test. Type of data set: organism-based. Details: dose 100 mg/kg, route intraperitoneal. The settings on record: in vivo. The procedure, abridged: as §3
The species entered for data set [8] is Mus musculus. Put plainly: Protective index, ratio of neurotoxic TD50 in Albino Swiss CD1 mouse by rotarod test to anticonvulsant ED50 in Albino Swiss CD1 mouse by maximal electroshock test. Put shortly: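 The protective index is the rotarod TD50 divided by the MES or scPTZ ED50. Each value came from ip dosing in male CD-1 mice with probit analysis, and the reference drugs were tested under the same conditions.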

For data set [9], the system named is Mus musculus. Put plainly: Anticonvulsant activity in intraperitoneally dosed Albino Swiss CD1 mouse assessed as time to peak effect after 2 hrs by subcutaneous pentylenetetrazole test. The data set is classed as functional.
The test system of data set [10] is Mus musculus. Nature of the data set: Anticonvulsant activity in intraperitoneally dosed Albino Swiss CD1 mouse after 0.5 hrs by maximal electroshock test. The data set is classed as functional. The procedure, abridged:
as §1

In data set [11] the test system is Mus musculus. Put plainly: Anticonvulsant activity in Albino Swiss CD1 mouse at 100 mg/kg, ip after 2 hrs by subcutaneous pentylenetetrazole test. Details: dose 100 mg/kg. Type of data set: functional, organism-based. The procedure, abridged:
as §2

The subject of data set [12] is Mus musculus. Put plainly: Anticonvulsant activity in Albino Swiss CD1 mouse at 100 mg/kg, ip after 0.5 hrs by maximal electroshock test. More on the design: dose 100 mg/kg. The data set is classed as functional, organism-based. Put shortly: as §2
In data set [13] the test system is Mus musculus. Nature of the data set: Anticonvulsant activity in intraperitoneally dosed Albino Swiss CD1 mouse by subcutaneous pentylenetetrazole test. The data set is classed as functional. Put shortly: as §1

Calls of active or inactive are those of the source. The rule behind the calls is not given here.

In the case of `CC(C(=O)NCc1ccccc1Cl)N1C(=O)CCC1=O` (racemic), the ED50 in data set [1] was found to be 74.5 mg/kg. In data set [2], this compound returned a TD50 of 340 mg/kg. Moreover, the outcome in [3], in [5] and in data set [11] was inactive. The Activity result in [4] and in data set [7] was “Non-toxic” each time. For the same compound, the Time in [6] and in data set [9] was 0.5 h throughout. Moreover, the “Ratio TD50/ED50” value in data set [8] stood at 4.57. This compound had an MED50 in data set [10] of 100 mg/kg.

On to `CC(C(=O)NCc1cccc(C(F)(F)F)c1)N1C(=O)CCC1=O` (racemic), for which the ED50 in [1] stood at 92.4 mg/kg. The same compound registered a TD50 in data set [2] of 332 mg/kg. For the same compound, the result in data set [3], in data set [5] and in [11] was inactive. Moreover, the Activity result in data set [4] and in data set [7] was “Non-toxic” in each case. In addition, the Time in [6] and in data set [9] was 0.5 h each time. Moreover, the “Ratio TD50/ED50” value in [8] worked out at 3.59. In [10], the MED50 worked out at 100 mg/kg.

Take `CC(C(=O)NCC1CCCCC1)N1C(=O)CCC1=O` (configuration not stated): the outcome in data set [3], in data set [5], in [12] and in data set [11] was inactive. The Activity entry in data set [4] and in [7] was “Non-toxic” throughout.

Turning to `CC(C(=O)NCc1ccccc1C(F)(F)F)N1C(=O)CCC1=O` (racemic), the result in data set [3], in data set [5], in [12] and in [11] was inactive. Further, the Activity result in data set [4] and in data set [7] was “Non-toxic” throughout.

For the compound `CC1CC(=O)N(C(C)C(=O)NCc2ccc(Cl)cc2)C1=O` (racemic), the result in data set [3], in [5], in data set [12] and in data set [11] was inactive. The Activity result in data set [4] and in data set [7] was “Non-toxic” in each case.

Turning to `CCC(C(=O)NCC1CCCCC1)N1C(=O)CCC1=O` (racemic), the result in data set [3], in [5], in [12] and in [11] was inactive. The Activity entry in data set [4] and in data set [7] was “Non-toxic” each time.

Take `CC1CC(=O)N(C(C)C(=O)NCc2ccccc2F)C1=O` (racemic): the ED50 in data set [1] amounted to 80.5 mg/kg. In addition, in data set [2], the TD50 is 239 mg/kg. Also, the outcome in data set [3], in data set [5] and in data set [11] was inactive. Besides, the Activity result in [4] and in data set [7] was “Non-toxic” in each case. For the same compound, the Time in [6] and in [9] was 0.5 h in each case. For the same compound, the “Ratio TD50/ED50” value in data set [8] was determined as 2.97. The compound also registered an MED50 in [10] of 100 mg/kg.

Take `CC1CC(=O)N(C(C)C(=O)NCc2ccccc2C(F)(F)F)C1=O` (racemic): the result in data set [3], in data set [5], in data set [12] and in data set [11] was inactive. Moreover, the Activity result in [4] and in data set [7] was “Non-toxic” throughout.

Turning to `CC(C(=O)NCc1cccc(F)c1)N1C(=O)CCC1=O` (racemic), in [1], the ED50 amounted to 77.4 mg/kg. The compound also displayed a TD50 in data set [2] of more than 500 mg/kg. In addition, the result in data set [3], in data set [5] and in data set [11] was inactive. Besides, the Activity result in [4] and in data set [7] was “Non-toxic” in each case. Besides, the Time in [6] and in [9] was 0.5 h in each case. Also, the “Ratio TD50/ED50” value in data set [8] is more than 6.46. In [10], this compound registered an MED50 of 100 mg/kg.

With `CC(C(=O)NCc1ccc(F)cc1)N1C(=O)CCC1=O` (racemic), the result in data set [3], in [5], in [12] and in [11] was inactive. Also, the Activity result in data set [4] and in data set [7] was “Non-toxic” throughout.

For `CCCC(CCC)C(=O)O` [VALPROIC ACID], the Time in data set [6] and in [9] was 0.5 h in each case.

In the case of `COC[C@@H](NC(C)=O)C(=O)NCc1ccccc1` [LACOSAMIDE], the results for the ED50 in [1] and in data set [13] were 9.24 mg/kg and more than 500 mg/kg, respectively. Moreover, the Time in [6] and in [9] was 0.5 h each time.

Compound `CC(C(=O)NCc1cccc(Cl)c1)N1C(=O)CCC1=O` (racemic) showed a median effective dose (ED50) in [1] of 82 mg/kg. The compound also registered a TD50 in data set [2] of 347 mg/kg. In addition, the outcome in data set [3], in data set [5] and in data set [11] was inactive. Moreover, the Activity entry in [4] and in data set [7] was “Non-toxic” each time. In addition, the Time in data set [6] and in [9] was 0.5 h each time. In addition, the “Ratio TD50/ED50” value in data set [8] amounted to 4.23. The compound also displayed an MED50 in data set [10] of 100 mg/kg.

Turning to `NC(=O)N1c2ccccc2C=Cc2ccccc21` [CARBAMAZEPINE], the figures for the ED50 in data set [1] and in data set [13] were 14.2 mg/kg and more than 100 mg/kg, respectively. In data set [2], this compound came in with a TD50 of 49.3 mg/kg. In addition, the Time in data set [6] and in data set [9] was 0.5 h in each case. In data set [8], the “Ratio TD50/ED50” value is listed as 3.47.

`CCC1(C)CC(=O)NC1=O` (configuration not stated) [ETHOSUXIMIDE] had a 50% effective dose (ED50) in data set [1] of more than 500 mg/kg. In addition, the Time in data set [6] and in [9] was 0.25 h each time.

Take `CC1CC(=O)N(C(C)C(=O)NCc2ccc(F)cc2)C1=O` (racemic): the result in [3], in data set [5], in [12] and in data set [11] was inactive. Moreover, the Activity entry in data set [4] and in [7] was “Non-toxic” in each case.

Consider `CC1CC(=O)N(C(C)C(=O)NCC2CCCCC2)C1=O` (racemic), for which the result in data set [3], in [5], in [12] and in data set [11] was inactive. Also, the Activity result in data set [4] and in data set [7] was “Non-toxic” in each case.

Take `CC1CC(=O)N(C(C)C(=O)NCc2cccc(Cl)c2)C1=O` (racemic): in data set [1], it took a dose of 90.3 mg/kg to reach the 50% effect level (ED50). In addition, the TD50 in [2] stood at 247 mg/kg. Besides, the result in [3], in data set [5] and in data set [11] was inactive. The Activity result in data set [4] and in [7] was “Non-toxic” throughout. In addition, the Time in data set [6] and in data set [9] was 0.5 h each time. For the same compound, the “Ratio TD50/ED50” value in data set [8] amounted to 2.73. The compound further came in with an MED50 in data set [10] of 100 mg/kg.

In turn, `CC1CC(=O)N(C(C)C(=O)NCc2cccc(F)c2)C1=O` (racemic) showed a median effective dose (ED50) in data set [1] of 130 mg/kg. The compound further gave a TD50 in data set [2] of 297 mg/kg. Besides, the outcome in [3], in [5] and in data set [11] was inactive. For the same compound, the Activity entry in data set [4] and in data set [7] was “Non-toxic” throughout. The Time in data set [6] and in data set [9] was 0.5 h in each case. In addition, the “Ratio TD50/ED50” value in [8] was 2.29. In [10], this compound came in with an MED50 of 100 mg/kg.

Consider `CC1CC(=O)N(C(C)C(=O)NCc2ccccc2Cl)C1=O` (racemic), for which it took a dose of 85.8 mg/kg to reach the 50% effect level in data set [1] (ED50). Further, the TD50 in data set [2] was 275 mg/kg. Moreover, the outcome in [3], in data set [5] and in data set [11] was inactive. Besides, the Activity entry in data set [4] and in [7] was “Non-toxic” each time. Moreover, the Time in data set [6] and in data set [9] was 0.5 h in each case. Further, the “Ratio TD50/ED50” value in [8] is listed as 3.2. For the same compound, the MED50 in data set [10] was 100 mg/kg.

On to `CC1CC(=O)N(C(C)C(=O)NCc2cccc(C(F)(F)F)c2)C1=O` (racemic), for which the result in data set [3], in data set [5], in data set [12] and in [11] was inactive. Also, the Activity entry in [4] and in data set [7] was “Non-toxic” each time.
